Sampled rows, rich in hits. Any-hit rate of the full collection: about 3.7%.
KCNK9 block: inhibitors of human KCNK9 two-pore domain potassium channel; B-score at 10 µM; Q9NPC2; AID 488922; hit rate 1.2% among 310,000; HEK293 KCNK9, FluxOR thallium flux fluorescence; stronger effect = lower value;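 active = ratio B-score over 3 SD below the library mean, with starting fluorescence within 5 SD of its mean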;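 also: negative B-score means less thallium flux so channel inhibition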
KCNQ1 pot: potentiates or activates the human KCNQ1 potassium channel; P51787; CHO-K1 KCNQ1, thallium flux FluxOR fluorescence; stronger effect = higher value; B-score at 10 µM; hit rate 0.35% among 310,000; AID 2648;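 active = fluorescence ratio B-score, a plate-corrected score, at least three library SD, with initial intensity B-score within 5 SD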
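Assay system: stable KCNQ1 CHO-K1 line; medium: assay buffer, equal DMSO in all wells; timing: 90 min dye loading and 20 min compound exposure, both at room temperature; technique: kinetic FluxOR thallium fluorescence, 10-s 1-Hz baseline, 110-s post-stimulus read; read-out basis: B score of baseline-normalized fluorescence ratio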
hERG rescue: hERG (human) protection from proarrhythmic block; CHO-hERG, FluxOR thallium flux, dofetilide IC70 present; activation (rescue from dofetilide block), less the hit threshold, % at 10 µM; hit rate 0.51% among 310,000; AID 1511;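 active = activation above the mean of controls blocked by dofetilide plus 5 SD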;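 also: thallium influx through hERG after potassium depolarization seen as dye fluorescence rise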
Target sequence (Q12809 whole entry, looked up): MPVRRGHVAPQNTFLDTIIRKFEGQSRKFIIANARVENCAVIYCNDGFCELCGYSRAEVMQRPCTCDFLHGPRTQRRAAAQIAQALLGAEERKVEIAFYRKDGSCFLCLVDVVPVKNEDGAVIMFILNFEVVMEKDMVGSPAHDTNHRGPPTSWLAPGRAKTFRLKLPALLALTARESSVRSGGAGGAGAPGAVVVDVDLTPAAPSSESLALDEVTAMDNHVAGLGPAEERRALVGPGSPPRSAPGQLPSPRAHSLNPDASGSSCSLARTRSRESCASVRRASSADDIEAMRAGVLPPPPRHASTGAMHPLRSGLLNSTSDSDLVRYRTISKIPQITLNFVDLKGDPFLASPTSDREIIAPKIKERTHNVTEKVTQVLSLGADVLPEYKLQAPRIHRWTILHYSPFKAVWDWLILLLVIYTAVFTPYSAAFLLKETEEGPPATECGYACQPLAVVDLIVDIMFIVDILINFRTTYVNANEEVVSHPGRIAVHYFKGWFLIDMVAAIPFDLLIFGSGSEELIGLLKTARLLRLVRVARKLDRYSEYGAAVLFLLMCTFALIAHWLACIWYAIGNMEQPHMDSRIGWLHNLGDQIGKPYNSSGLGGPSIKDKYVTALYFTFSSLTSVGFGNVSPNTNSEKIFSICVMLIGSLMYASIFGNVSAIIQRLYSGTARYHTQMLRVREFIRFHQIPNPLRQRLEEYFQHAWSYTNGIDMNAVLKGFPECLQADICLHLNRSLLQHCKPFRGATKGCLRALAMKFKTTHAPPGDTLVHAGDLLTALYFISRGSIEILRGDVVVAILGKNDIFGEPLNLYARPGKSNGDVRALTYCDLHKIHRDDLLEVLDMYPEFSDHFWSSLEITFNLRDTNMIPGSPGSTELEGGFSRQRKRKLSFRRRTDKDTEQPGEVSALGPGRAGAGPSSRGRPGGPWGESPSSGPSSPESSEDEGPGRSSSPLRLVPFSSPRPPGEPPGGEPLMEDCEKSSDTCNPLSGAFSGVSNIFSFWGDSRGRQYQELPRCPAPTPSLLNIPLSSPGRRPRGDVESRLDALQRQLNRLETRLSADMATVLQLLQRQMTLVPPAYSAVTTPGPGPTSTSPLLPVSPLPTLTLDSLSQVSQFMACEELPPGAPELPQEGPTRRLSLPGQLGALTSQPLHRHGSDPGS
KCNQ1 block: blocks the human KCNQ1 potassium channel; hit rate 1.3% among 310,000; B-score at 10 µM; P51787; CHO-K1 KCNQ1, FluxOR thallium flux fluorescence; stronger effect = higher value;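 active = compounds whose thallium flux B-score, printed positive for inhibition, exceeds three library SD while starting fluorescence stays within three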;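 also: channel opened by potassium depolarization with thallium stimulus after 20 min compound exposure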
Kir21 inh: Kir2.1 (mouse) channel inhibition | HEK293-Kir2.1, FluxOR thallium flux fluorescence; stronger effect = lower value | B-score at 10 µM | hit rate 0.85% among 310,000 | AID 1672;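 active = fluorescence ratio B-score at or below minus 3 SD of library scores, with starting-brightness B-score within 2 SD, cut at about -4.2 in these data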;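 also: channel flux triggered by added potassium and thallium sulfate stimulus; B-score of peak minus minimum fluorescence over baseline after thallium stimulus; more negative B-score means stronger Kir2.1 block with less thallium influx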
KCNK3 block: human KCNK3 channel inhibition, primary screen. O14649. CHO-KCNK3 thallium flux, FluxOR fluorescence; stronger effect = lower value. B-score at 10 µM. hit rate 0.84% among 340,000;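 active = B-score under library mean minus 4 SD, starting fluorescence ratio at most library mean plus 5 SD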;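 also: more negative B-score means stronger inhibition of thallium flux through KCNK3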
* hit, by the source's call; i = inactive; . = no result shown.

SMILES	KCNK9 block	KCNQ1 pot	hERG rescue	KCNQ1 block	Kir21 inh	KCNK3 block
Cc1ccc(-c2nnn(CCOc3cccc(Br)c3)n2)cc1	i	i	2	i	4	i
CC1COC(c2cccn2Cc2ccccc2Cl)=N1 (centres undefined)	i	i	-5	i	-2.4	i
O=C(Cc1ccccc1)c1ccc(O)cc1O	.	.	.	.	.	i
COc1cc(OC)cc(C(=O)N2CCN(C(=O)c3cccs3)CC2)c1	i	i	-9	i	-0.88	i
O=C(COc1ccc(Cl)cc1)NNC(=O)C(=O)NC1CCCCC1	i	11*	15*	i	0.22	i
COC(=O)CN(c1nc(C)c(Br)c(OC)n1)S(=O)(=O)c1ccccc1	i	i	-9	i	-5.5*	i
O=C(C(Sc1ccccc1)c1ccc(Br)cc1)N1CCOCC1 (centres undefined)	i	i	-8	i	-5.8*	i
Clc1ccccc1OCCn1ccnc1	i	i	-13	i	-1.4	i
CC(C)(C)c1cc(C(=O)Nc2cccnc2)cc(C(=O)Nc2cccnc2)c1	i	i	-18	i	-1.5	i
CC(C)CN(C(=O)Cn1c(Cl)nc2c1c(=O)n(C)c(=O)n2C)C1CCS(=O)(=O)C1 (centres undefined)	i	i	-4	i	-0.48	i
CC(C)c1ccccc1NC(=O)CNCCOc1ccccc1F	i	i	-6	6*	-11	i
N#CCc1ccc(NS(=O)(=O)c2ccc(C3CCCCC3)cc2)cc1	-6.9*	i	-13	i	1.8	i
Cc1ccc(C2c3c(-c4ccccc4O)n[nH]c3C(=O)N2Cc2ccncc2)cc1 (centres undefined)	i	i	12*	i	-0.81	i
Cc1nn(C)cc1S(=O)(=O)N1CCN(c2ccccc2F)CC1	i	i	-2	i	0	i
CSc1nc(Oc2ccc(C)cc2)cc(C(F)(F)F)n1	i	i	-10	i	2.3	i
Cc1ccc(C2(C(=O)N3CCC(n4nc(-c5ccccc5)oc4=O)CC3)CC2)cc1	i	i	-10	i	0.14	i
O=C(NCc1cccc(Br)c1)c1cc(-c2ccccc2)nn1CC1CC(c2cccc([N+](=O)[O-])c2)=NO1 (centres undefined)	-7.1*	i	-14	i	-0.61	i
O=C(CCCOc1ccc(Cl)cc1Cl)N/N=C/c1cccc([N+](=O)[O-])c1	i	i	-3	i	1.1	i
N#CCCn1cc(C(=O)Nc2ccccc2Br)c(-c2cccs2)n1	-7.3*	i	-10	i	-0.49	i
CCCCN(CCCC)CCNC(=O)c1cn(C)c2ccc(S(=O)(=O)N3CCCC3)cc2c1=O	i	i	-4	i	-0.68	i
Cc1sc2ncnc(NCC(c3ccco3)N(C)C)c2c1C (centres undefined)	i	i	0	i	-0.8	i
Cc1cccc(NC(=O)C(C)OC(=O)c2ccccc2NS(=O)(=O)c2cc(C)c(C)c([N+](=O)[O-])c2)c1 (centres undefined)	i	i	-13	9*	-0.79	i
COc1ccc(N2CCN(C(=O)CSc3nnc(-c4ccco4)n3C)CC2)cc1	i	i	-7	i	-0.02	.
COc1ccccc1C(=O)NC(=S)NNC(=O)c1sc2ccccc2c1Cl	i	46*	86*	i	0.39	i
CCOC(=O)c1nc(N2CCN(C(=O)OCC)CC2)c2c3c(sc2n1)CCCC3	i	i	-19	i	-1.2	i
SMILES	KCNK9 block	KCNQ1 pot	hERG rescue	KCNQ1 block	Kir21 inh	KCNK3 block
CC1(C)Cc2c(c(N3CCOCC3)nc3snc(N)c23)CO1	-7*	i	-20	i	-1.1	i
Clc1ccc(Nc2ccc(Cl)nn2)cc1	i	i	5.9*	i	0.7	i
COc1ccc(C(=O)OCC(=O)c2ccc3c(c2)NC(=O)CO3)cc1S(=O)(=O)N1CCOCC1	.	.	.	.	.	i
Nc1nc(-c2ccccn2)nc(N)c1Cc1ccc(Cl)cc1Cl	i	9*	-12	i	0.41	i
CCOC(=O)C1=C(C)n2c(s/c(=C/c3cccc([N+](=O)[O-])c3)c2=O)=NC1c1ccc(O)c(OC)c1 (centres undefined)	i	i	-14	6*	-0.2	i
COc1ccc(CCN2C(=O)CSC2=S)cc1OC	i	i	4.7*	i	0.96	i

Screening results (PubChem BioAssay)
